The structures appear in SMILES notation. Activity calls are given as the source filed them. The calls are words filed in the database; no cut-off is given here.

Data set [1] addresses Cholinesterase (Equus caballus) (UniProt P81908). As to the kind of experiment: Inhibition of equine serum BChE at 10 uM by Ellman's method.
Data set [2] addresses Acetylcholinesterase (Electrophorus electricus) (UniProt O42275). As to the kind of experiment: Inhibition of electric eel AChE at 10 uM by Ellman's method.
A short description of data set [3]: Selectivity ratio of IC50 for Electrophorus electricus acetylcholinesterase to IC50 for equine serum butyrylcholinesterase. The gist of the method:
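Ratio IC50(AChE)/IC50(BChE), with both IC50s from Ellman assays (electric eel AChE, equine serum BChE, 25 °C, 412 nm, at least five concentrations in triplicate, at least 3 independent determinations).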

The target of the next data set is Acetylcholinesterase (Electrophorus electricus, UniProt O42275). As to the kind of experiment: Inhibition of electric eel AChE by Ellman's method. Put shortly:
(§1)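 Ethanol stocks diluted into assay, highest final concentration 10^-4 M. For curves, at least five concentrations (normally 10^-4 to 10^-9 M), each in triplicate; at least 3 independent determinations.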
Background: Ellman's reagent forms a yellow product with free thiols.

The target of another data set is Cholinesterase (Equus caballus, UniProt P81908). In words: (§2) Inhibition of equine serum BChE by Ellman's method. Put shortly:
as §1

A short description of data set [4]: Antioxidant activity in phosphate buffer assessed as scavenging activity against peroxy radicals at pH 7.4 by ORAC-FL method relative to trolox. It is filed as functional. Put shortly:
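ORAC-FL in 75 mM phosphate buffer pH 7.4, 37 °C; sample with fluorescein (300 nM final) preincubated 15 min, then AAPH (12 mM final) added; fluorescence read every 60 s for 90 min (ex 485/em 535 nm). Blank and Trolox calibration in each assay; AUC from blank-normalised decay curves; expressed as Trolox equivalents.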

Data set [5] has as its target Cholinesterase (Equus caballus) (UniProt P81908). As to the kind of experiment: Inhibition of equine serum BChE at 100 uM by Ellman's method.
Data set [6] deals with Acetylcholinesterase (Electrophorus electricus) (UniProt O42275). As to the kind of experiment: Inhibition of electric eel AChE at 100 uM by Ellman's method.
Chain of Acetylcholinesterase (Electrophorus electricus) (O42275 24-633 limits assumed): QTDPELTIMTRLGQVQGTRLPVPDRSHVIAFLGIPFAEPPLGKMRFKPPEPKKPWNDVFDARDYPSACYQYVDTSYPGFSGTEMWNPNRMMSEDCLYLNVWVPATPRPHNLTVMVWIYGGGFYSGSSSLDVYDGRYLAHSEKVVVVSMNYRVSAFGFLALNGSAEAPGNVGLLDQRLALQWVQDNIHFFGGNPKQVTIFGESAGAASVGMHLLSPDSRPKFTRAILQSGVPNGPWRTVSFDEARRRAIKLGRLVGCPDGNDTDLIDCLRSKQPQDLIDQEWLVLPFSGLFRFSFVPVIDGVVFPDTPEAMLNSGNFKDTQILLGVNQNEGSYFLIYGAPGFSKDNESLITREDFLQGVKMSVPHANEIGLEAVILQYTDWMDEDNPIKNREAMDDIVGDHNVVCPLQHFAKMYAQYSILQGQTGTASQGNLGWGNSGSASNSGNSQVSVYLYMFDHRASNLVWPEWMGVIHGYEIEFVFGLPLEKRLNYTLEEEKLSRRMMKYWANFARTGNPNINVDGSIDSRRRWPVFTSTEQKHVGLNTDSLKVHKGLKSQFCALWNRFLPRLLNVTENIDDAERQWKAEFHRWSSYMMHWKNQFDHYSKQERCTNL
Data set [7] relates to HT-22. As to the kind of experiment: Neurotoxicity against mouse HT22 cells assessed as reduction in cell viability at 1 to 10 uM […] by MTT assay. It is filed as toxicity, cell-based. The note with it: ht-22, 10 µM. In general terms: Tetrazolium assays rely on reduction of a dye to a coloured formazan, in cell work by metabolically active cells.
Data set [8] has as its system HT-22. As to the kind of experiment: Neurotoxicity against mouse HT22 cells assessed as reduction in cell viability at 25 uM […] by MTT assay. It is filed as toxicity, cell-based. The conditions noted are these: ht-22, 25 µM.
Data set [9] deals with HT-22. In words: Neuroprotection against glutamate challenged mouse HT22 cells assessed as reduction in cell viability at 1 to 25 uM after 48 hrs by MTT assay. It is filed as functional, cell-based. Put shortly:
(§3)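 Murine hippocampal HT-22 cells grown in high-glucose DMEM + 10% heat-inactivated FCS, 37 °C, 5% CO2. Seeded 5 × 10³/well, cultured 24 h, then 24 h with compound (DMSO stock, final DMSO ≤0.1%) plus 5 mM glutamate. MTT (4 mg/mL stock diluted 1:10) for 3 h, 10% SDS lysis, absorbance 560 nm next day. Viability as % of untreated control. Means ± SD, ≥3 independent experiments.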

In data set [10] the target is Cholinesterase (Equus caballus) (UniProt P81908). As to the kind of experiment: Binding affinity to equine serum BChE assessed as compound-enzyme complex stability. Put shortly:
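Kinetic study on equine serum BChE with time-dependent inhibition followed to steady state (60 min); equilibrium constant of inhibitor–BChE complex (K_C) and carbamoylation rate constant (k3) determined.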

Data set [11] has the same target. The data set is described as §2. The conditions noted are these: TDE = time-dependent effect. Put shortly: as §1
The test system of data set [12] is HT-22. As to the kind of experiment: Neurotoxicity against mouse HT22 cells assessed as reduction in cell viability at 1 to 25 uM […] by MTT assay. The conditions noted are these: ht-22, 25 µM. It is filed as toxicity, cell-based.
Data set [13] relates to HT-22. In words: Neuroprotection against glutamate challenged mouse HT22 cells assessed as reduction in cell viability at 5 uM after 48 hrs by MTT assay. It counts as functional, cell-based.
The subject of data set [14] is HT-22. In words: Neuroprotection against glutamate challenged mouse HT22 cells assessed as reduction in cell viability at 5 to 10 uM after 48 hrs by MTT assay. It counts as functional, cell-based. Put shortly: as §3

Chain of Cholinesterase (Equus caballus) (P81908 whole entry): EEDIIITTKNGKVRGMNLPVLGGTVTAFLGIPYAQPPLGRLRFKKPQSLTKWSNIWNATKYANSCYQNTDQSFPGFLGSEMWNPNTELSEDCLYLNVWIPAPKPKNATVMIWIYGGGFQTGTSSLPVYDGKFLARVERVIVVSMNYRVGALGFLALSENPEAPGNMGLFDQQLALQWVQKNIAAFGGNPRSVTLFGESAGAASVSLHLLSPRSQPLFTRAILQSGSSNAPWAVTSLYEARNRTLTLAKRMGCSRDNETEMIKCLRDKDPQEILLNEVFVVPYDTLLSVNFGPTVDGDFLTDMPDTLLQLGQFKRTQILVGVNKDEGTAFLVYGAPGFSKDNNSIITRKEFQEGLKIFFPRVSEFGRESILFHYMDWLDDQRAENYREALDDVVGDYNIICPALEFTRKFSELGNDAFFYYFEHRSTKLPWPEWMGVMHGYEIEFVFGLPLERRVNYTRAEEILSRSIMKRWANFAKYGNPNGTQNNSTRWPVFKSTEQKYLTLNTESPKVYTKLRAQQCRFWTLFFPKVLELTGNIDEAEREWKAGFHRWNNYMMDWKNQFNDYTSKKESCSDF
Chain of Cholinesterase (P81908 whole entry): as above
Chain of Acetylcholinesterase (O42275 whole entry): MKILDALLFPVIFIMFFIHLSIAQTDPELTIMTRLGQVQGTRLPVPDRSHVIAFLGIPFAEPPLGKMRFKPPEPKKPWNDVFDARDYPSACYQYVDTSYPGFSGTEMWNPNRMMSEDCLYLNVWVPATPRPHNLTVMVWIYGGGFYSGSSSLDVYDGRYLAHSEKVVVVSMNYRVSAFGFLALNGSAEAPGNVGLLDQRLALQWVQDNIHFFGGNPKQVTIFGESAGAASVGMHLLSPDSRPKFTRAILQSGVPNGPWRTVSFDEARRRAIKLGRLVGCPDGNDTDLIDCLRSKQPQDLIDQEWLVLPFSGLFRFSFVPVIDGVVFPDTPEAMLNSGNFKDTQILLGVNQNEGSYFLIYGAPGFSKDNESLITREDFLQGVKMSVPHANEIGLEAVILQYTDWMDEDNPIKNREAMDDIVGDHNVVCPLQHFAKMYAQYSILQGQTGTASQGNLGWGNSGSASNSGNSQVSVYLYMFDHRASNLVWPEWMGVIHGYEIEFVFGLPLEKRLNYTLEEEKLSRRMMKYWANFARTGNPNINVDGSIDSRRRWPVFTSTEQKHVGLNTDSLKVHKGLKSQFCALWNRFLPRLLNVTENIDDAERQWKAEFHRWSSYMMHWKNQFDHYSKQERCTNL

With `CCCCNC(=O)Oc1ccc2c(c1)CN1CCc3c([nH]c4ccccc34)C1N2C` (stereo not given), the figures for the inhibition in data set [1] and in data set [2] were 5.4% and 47%, respectively. For the same molecule, in data set [3], the Ratio IC50 is more than 2.52. The concentration for half-maximal inhibition (IC50) on Acetylcholinesterase is more than 10 µM; against Cholinesterase, 3.97 µM.
As to `CN1c2ccc(O)cc2CN2CCc3c([nH]c4ccccc34)C21` (stereo not given), the ORAC value (Trolox equivalents) in data set [4] was 3.55. For the same molecule, the inhibition in [5] was 47%; in data set [1] it was 4.71%; in data set [6] it was 43%. Further, the Ratio IC50 in data set [3] is more than 5.17. The values for the IC50 at Acetylcholinesterase and against Cholinesterase were more than 100 µM and 19.3 µM, respectively. In addition, the figures for the Activity entry in the data set on HT-22 [7] and in the data set on HT-22 [8] were “Non-toxic” and “Toxic”, respectively. Further, the result in the data set with HT-22 [9] was Active.
Take `CCCCCCCNC(=O)Oc1ccc2c(c1)CN1CCc3c([nH]c4ccccc34)C1N2C` (stereo not given): the ORAC value (Trolox equivalents) in [4] is 1.75. Besides, the values for the inhibition in data set [1], in data set [2] and in data set [11] were 7.11%, 17% and “tde”, respectively. The K in [10] was determined as 492 nM. The Ratio IC50 in data set [3] is more than 130. For the same molecule, the 50% inhibitory concentration (IC50) is more than 10 µM at Acetylcholinesterase and 0.077 µM against Cholinesterase. The figures for the Activity entry in the data set on HT-22 [7] and with HT-22 [8] were “Non-toxic” and “Toxic”, respectively. In addition, the result in the data set with HT-22 [9] was Active.
`CNC(=O)Oc1ccc2c(c1)[C@]1(C)CCN(C)[C@@H]1N2C`: the inhibition in data set [1] was 7.22%; in [2], 8.11%.
For the molecule `CN1c2ccc(OC(=O)NCc3ccccc3)cc2C(=O)N2CCc3c([nH]c4ccccc34)C21` (stereo not given), the inhibition in data set [1] stood at 15%; in [2], 10%. The IC50 against Acetylcholinesterase and at Cholinesterase was more than 10 µM in each case.
On to `CCCCCCCNC(=O)Oc1ccc2c(c1)C(=O)N1CCc3c([nH]c4ccccc34)C1N2C` (stereo not given), for which the ORAC value (Trolox equivalents) in data set [4] was 0.32. Moreover, in the data set on HT-22 [12], the Activity entry is reported as “Toxic”. The result in the data set with HT-22 [9] was Active.
Take `CN1c2ccc(O)cc2C(=O)N2CCc3c([nH]c4ccccc34)C21` (stereo not given): the inhibition in data set [2] came to 29%. The IC50 against Acetylcholinesterase and on Cholinesterase was more than 100 µM throughout.
Regarding `CN1c2ccccc2C(=O)N2CCc3c([nH]c4ccccc34)C21` (stereo not given), the inhibition in data set [1] was found to be 5.34%; in [2], 37%. Moreover, the Ratio IC50 in data set [3] was more than 2.16. For the same molecule, the IC50 was more than 10 µM on Acetylcholinesterase and 4.62 µM against Cholinesterase.
On the same counts, the results for `CN1c2ccc(OC(=O)NCc3ccccc3)cc2CN2CCc3c([nH]c4ccccc34)C21` (stereo not given) are 5.67%, 34%, more than 4.65, more than 10 µM and 2.15 µM.
With `O=c1c(O)c(-c2ccc(O)c(O)c2)oc2cc(O)cc(O)c12`, the outcome in the data set on HT-22 [13] was Active.
For the molecule `CN1c2ccc(OCc3ccccc3)cc2C(=O)N2CCc3c([nH]c4ccccc34)C21` (stereo not given), the inhibition is 6.07% in [1] and 5.52% in data set [2]. Also, in data set [3], the Ratio IC50 was 3.42. The IC50 was determined as 3.01 µM against Acetylcholinesterase and 0.88 µM at Cholinesterase.
For the molecule `CC(C)c1ccc(NC(=O)Oc2ccc3c(c2)C(=O)N2CCc4c([nH]c5ccccc45)C2N3C)cc1` (stereo not given), the inhibition in data set [1] is 7%; in data set [2], 14%. Also, the half-maximal inhibitory concentration (IC50) at Acetylcholinesterase and against Cholinesterase was more than 10 µM throughout.
For `CCCCNC(=O)Oc1ccc2c(c1)C(=O)N1CCc3c([nH]c4ccccc34)C1N2C` (stereo not given), the inhibition in data set [1] turned out to be 12%; in data set [2], 10%. For the same molecule, the IC50 on Acetylcholinesterase and at Cholinesterase was more than 10 µM each time.
Regarding `CCNC(=O)Oc1ccc2c(c1)C(=O)N1CCc3c([nH]c4ccccc34)C1N2C` (stereo not given), the inhibition in [1] was 21%; in [2] it was 15%. For the same molecule, the IC50 on Acetylcholinesterase and against Cholinesterase was more than 10 µM in each case.
Take `CC(C)c1ccc(NC(=O)Oc2ccc3c(c2)CN2CCc4c([nH]c5ccccc45)C2N3C)cc1` (stereo not given): the inhibition in data set [1] was 41%; in data set [2] it was 13%. The IC50 against Acetylcholinesterase and at Cholinesterase was more than 10 µM throughout.
For the molecule `COc1cccc(NC(=O)Oc2ccc3c(c2)CN2CCc4c([nH]c5ccccc45)C2N3C)c1` (stereo not given), the results for the inhibition in [1] and in data set [2] were 30% and 19%, respectively. The half-maximal inhibitory concentration (IC50) at Acetylcholinesterase and at Cholinesterase was more than 10 µM each time.
For the molecule `COc1cccc(NC(=O)Oc2ccc3c(c2)C(=O)N2CCc4c([nH]c5ccccc45)C2N3C)c1` (stereo not given), the inhibition in [1] was 3%; in data set [2] it was 15%. The IC50 at Acetylcholinesterase and against Cholinesterase was more than 10 µM in each case.
On to `CN1c2ccccc2CN2CCc3c([nH]c4ccccc34)C21` (stereo not given), for which, in data set [4], the ORAC value (Trolox equivalents) worked out at 2.32. The results for the inhibition in data set [1] and in data set [2] were 5.57% and 24%, respectively. Further, the Ratio IC50 in data set [3] is more than 3.73. For the same molecule, the IC50 at Acetylcholinesterase is more than 10 µM; at Cholinesterase it was 2.68 µM. Also, the outcome in the data set on HT-22 [14] was Active.
Take `CCNC(=O)Oc1ccc2c(c1)CN1CCc3c([nH]c4ccccc34)C1N2C` (stereo not given): the inhibition in data set [1] was 5.99%; in data set [2], 26%. Moreover, in [3], the Ratio IC50 is more than 9.71. The concentration for half-maximal inhibition (IC50) against Acetylcholinesterase is more than 10 µM; against Cholinesterase it was 1.03 µM.

Broadly, the inhibition is the drop in the measured response relative to a control, in per cent. One may read the IC50 as the concentration at which inhibition is half-maximal.

(Values after ChEMBL document CHEMBL3259661, “Identification of a neuroprotective and selective butyrylcholinesterase inhibitor derived from the natural alkaloid evodiamine” (Eur J Med Chem, 2014).)
